In paper PMC12137120 (Nature, 2025):
Positions count from the first letter of the chain named.

Experiments:
MELJUSO cells [1] = assay: Incucyte 3D cell proliferation; type: cell-based, human; conditions: RAS(Q61L) melanoma MELJUSO; twice-a-week treatment, 30 µM
Summary of the method: (§1)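 Cells were seeded in sextuplicate in ultralow-attachment round-bottom plates in 10% FCS medium, spun 3 min at 200g and left 24 h to form spheroids or aggregates. They were dosed with 30 µM test compound or DMSO twice weekly at 37 °C, 5% CO2, and imaged by Incucyte every 6 h for three weeks at ×10. Data are mean ± s.d., n = 6; two independent experiments.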

SHOC2 (80–582) = target: T1, SHOC2 (80–582) (Homo sapiens, UniProt Q9UQ13); assay: SPR to assess affinity of low-molecular-weight ligands on immobilized SHOC2; type: binding; conditions: versus (R)-5
T1 sequence (Q9UQ13 80-582): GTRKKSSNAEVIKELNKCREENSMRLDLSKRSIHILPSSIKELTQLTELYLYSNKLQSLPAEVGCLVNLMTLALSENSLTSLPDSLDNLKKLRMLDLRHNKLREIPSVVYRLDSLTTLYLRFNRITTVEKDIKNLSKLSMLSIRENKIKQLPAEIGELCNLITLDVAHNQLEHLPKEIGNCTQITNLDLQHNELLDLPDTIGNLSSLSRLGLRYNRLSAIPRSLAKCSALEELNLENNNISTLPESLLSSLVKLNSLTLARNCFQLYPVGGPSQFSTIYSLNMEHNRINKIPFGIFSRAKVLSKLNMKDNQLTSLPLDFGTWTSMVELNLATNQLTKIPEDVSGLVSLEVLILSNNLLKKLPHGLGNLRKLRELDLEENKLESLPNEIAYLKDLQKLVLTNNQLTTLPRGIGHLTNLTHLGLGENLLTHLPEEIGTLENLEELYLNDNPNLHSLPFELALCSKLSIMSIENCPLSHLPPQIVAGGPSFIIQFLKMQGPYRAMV

A375 cells [2] = assay: Incucyte 3D cell proliferation; type: cell-based, human; conditions: BRAF(V600E) melanoma A375; twice-a-week treatment, 30 µM
Summary of the method: as §1

A375 cells [3] = assay: Immunoblot of MAPK signalling; type: cell-based, human; conditions: BRAF(mut) melanoma cells A375, 30 µM, time course
Summary of the method: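 A375 cells got 30 µM test compound and were collected at several time points. They were cleared at 13,000 rpm, 4 °C, 20 min, protein was quantified by BCA, and samples were immunoblotted. Two independent experiments were run.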

SHOC2(G290A)–NRAS(Q61K) = target: T2, SHOC2(G290A)–NRAS(Q61K) (Homo sapiens, UniProt Q9UQ13, G290A); assay: SHOC2; type: cell-based
T2 sequence (Q9UQ13 1-582 G290A): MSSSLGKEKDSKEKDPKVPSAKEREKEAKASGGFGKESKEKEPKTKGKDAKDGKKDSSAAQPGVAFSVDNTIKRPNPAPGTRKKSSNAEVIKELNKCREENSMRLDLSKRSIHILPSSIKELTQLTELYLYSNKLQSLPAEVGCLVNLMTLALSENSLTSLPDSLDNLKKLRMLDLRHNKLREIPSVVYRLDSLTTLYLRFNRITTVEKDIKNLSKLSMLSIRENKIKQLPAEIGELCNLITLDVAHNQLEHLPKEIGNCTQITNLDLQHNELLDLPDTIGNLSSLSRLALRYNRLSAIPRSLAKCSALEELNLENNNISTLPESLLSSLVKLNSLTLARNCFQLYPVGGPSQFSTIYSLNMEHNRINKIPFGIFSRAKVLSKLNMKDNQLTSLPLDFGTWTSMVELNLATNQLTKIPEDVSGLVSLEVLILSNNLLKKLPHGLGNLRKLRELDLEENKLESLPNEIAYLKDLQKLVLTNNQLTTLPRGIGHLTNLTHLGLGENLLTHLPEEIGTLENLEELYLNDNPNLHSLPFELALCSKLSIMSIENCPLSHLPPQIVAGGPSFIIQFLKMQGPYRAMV
Summary of the method: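 HEK 293T cells were plated at 20,000 per well and incubated overnight at 37 °C, 5% CO2. They were then transiently transfected with SHOC2(G290A)–SmBiT and LgBiT–NRAS(Q61K) and incubated overnight again. Test compound was added for 4 h as a seven-point 1:3 series from 10 µM […], from stock in DMSO/H2O 90:10. NanoGlo Live substrate (1:60 in phenol-red-free Opti-MEM) was then added.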

Mel Juso cell line = assay: RNA-seq global transcriptome analysis; type: cell-based, human; conditions: 4 h and 24 h, 30 µM and 100 µM
[4] = test system: RAS mutant and wild-type cell lines; assay: Immunoblot of MAPK signalling in a panel of RAS mutant and wild-type cell lines; type: cell-based, human; conditions: 4 h, 30 µM
SHOC2(WT)–NRAS(Q61K) = target: T3, SHOC2(WT)–NRAS(Q61K) (Homo sapiens, UniProt Q9UQ13); assay: SHOC2–NRAS; type: cell-based
T3 sequence (Q9UQ13 1-582): T2 sequence (Q9UQ13 1-582 G290A) with A290G
Summary of the method: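 Monoclonal HEK 293T lines stably expressed full-length SHOC2–SmBiT with LgBiT–NRAS(Q61K); a SmBiT–128-aa linker–LgBiT line served as control. Cells were kept in DMEM with 10% FCS. 20,000 cells per well were seeded in medium with 0.1% FCS and held 2 h at 37 °C. Test compound was given for 4 h (seven-point 1:3, 30 µM to 40 nM). Medium was then replaced with phenol-red-free Opti-MEM plus NanoGlo Live substrate (1:60). n = 3 biological samples.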

[5] = test system: RAS mutant and RAS WT cell lines; assay: Incucyte 3D cell proliferation, panel of RAS mutant and RAS WT cell lines; type: cell-based, human; conditions: 30 µM
Summary of the method: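 For spheroid or aggregate formation, cells were seeded in sextuplicate in ultralow-attachment round-bottom plates in 10% FCS medium, centrifuged 3 min at 200g and left 24 h. They were treated with 30 µM test compound or DMSO at 37 °C, 5% CO2, and imaged on an Incucyte every 6 h for three weeks at ×10.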

SHOC2(G290A)–NRAS(Q61R) = target: T4, SHOC2(G290A)–NRAS(Q61R) (Homo sapiens, UniProt Q9UQ13, G290A); assay: TR-FRET assay with resistant mutant SHOC2; type: binding
T4 sequence (Q9UQ13 1-582 G290A): T2 sequence (Q9UQ13 1-582 G290A)

GTP-loaded RAS = assay: Active RAS pull-down assay; type: cell-based, human; conditions: Mel Juso and A375 cells, 30 µM, 2 h and 4 h
Summary of the method: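 Cells were treated with 30 µM test compound or DMSO for 2 h and 4 h, then lysed per the kit. 400 µg lysate was rotated with Raf-RBD beads for 1 h at 4 °C. Bound protein was eluted in 2× Laemmli buffer, boiled 5 min at 95 °C and immunoblotted alongside total lysates. Two independent experiments were run.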

MELJUSO cells [6] = assay: Immunoblot of MAPK signalling; type: cell-based, human
Summary of the method: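 MELJUSO cells were treated either with increasing doses for 24 h or with 30 µM over a time course. Lysis was in 1% Triton X-100/Tris-HCl pH 7.4/NaCl/EDTA buffer with phosphatase and protease inhibitors, then clearing at 13,000 rpm, 4 °C, 20 min and BCA protein assay. Immunoblots of the time course were quantified by densitometry as pCRAF/CRAF and pERK/ERK. Two independent experiments were run.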

SHOC2–NRAS(Q61R) = target: T5, SHOC2–NRAS(Q61R) (Homo sapiens, UniProt Q9UQ13); assay: TR-FRET competitive binding assay SHOC2–NRAS Q61R:GTP; conditions: versus (R)-5
T5 sequence (Q9UQ13 1-582): T2 sequence (Q9UQ13 1-582 G290A) with A290G

fold higher potency in SPR assay (SHOC2 (80–582))	activity in SHOC2(G290A)–NRAS(Q61mut) NanoBiT assay (SHOC2(G290A)–NRAS(Q61K))	activity in SHOC2(WT)–NRAS(Q61mut) NanoBiT assay (SHOC2(WT)–NRAS(Q61K))	activity in SHOC2(G290A)–NRAS(Q61R) TR-FRET (SHOC2(G290A)–NRAS(Q61R))	fold higher potency in TR-FRET assay (SHOC2–NRAS(Q61R))	SMILES	3D cell proliferation (MELJUSO cells [1])	3D cell proliferation (A375 cells [2])	pERK or pMEK inhibition (A375 cells [3])	transcriptome changes, RAS/MAPK-associated genes (Mel Juso cell line)	MAPK signalling in EGFRΔex19 cells [4]	MAPK signalling in wild-type RTK/RAS or BRAF(V600E) mutant cell lines [4]	MAPK signalling in RAS mutant settings ([4]; Q61L, G12D and G12C mutant conditions)	3D proliferation in wild-type RAS settings ([5]; including EGFRΔex19 cells)	3D proliferation of RAS mutant models ([5]; prolonged treatment)	RAS–GTP loading (GTP-loaded RAS)	inhibited CRAF (phospho-S259) levels (MELJUSO cells [6]; MELJUSO, 30 µM, time course)	MEK and ERK phosphorylation (MELJUSO cells [6]; NRAS(Q61mut) melanoma cells MELJUSO, 24 h increasing doses)	MAPK signalling in all cell models tested [4]
10 fold	no activity	selective displacement	fully abolish compound 6 activity	10 fold	CC(C)(C(=O)O)[C@H](NC(=O)Cc1cccc(I)c1)c1ccc2oc(=O)[nH]c2c1 [Compound 6, (R)-3-(2-(3-iodophenyl)acetamido)-2,2-dimethyl-3-(2-oxo-2,3-dihydrobenzo[d]oxazol-5-yl)propanoic acid]	suppressed the cell proliferation	but not of BRAF(V600E)	did not show any pERK or pMEK inhibition	dose-dependent and time-dependent modulation	only minor effects	no detectable effect	downregulated MAPK signalling	none	anti-proliferative effects	unaffected	increased levels	dose-dependent inhibition	–
–	–	no activity	–	–	CC(C)(C(=O)O)[C@@H](NC(=O)Cc1cccc(I)c1)c1ccc2oc(=O)[nH]c2c1 [Compound 7, (S)-3-(2-(3-iodophenyl)acetamido)-2,2-dimethyl-3-(2-oxo-2,3-dihydrobenzo[d]oxazol-5-yl)propanoic acid]	–	–	–	no significant changes	–	–	–	–	–	–	–	–	inert
